In one test the target is T1, Endothelin-1 receptor (Homo sapiens, UniProt P25101).
T1 sequence (P25101 whole entry): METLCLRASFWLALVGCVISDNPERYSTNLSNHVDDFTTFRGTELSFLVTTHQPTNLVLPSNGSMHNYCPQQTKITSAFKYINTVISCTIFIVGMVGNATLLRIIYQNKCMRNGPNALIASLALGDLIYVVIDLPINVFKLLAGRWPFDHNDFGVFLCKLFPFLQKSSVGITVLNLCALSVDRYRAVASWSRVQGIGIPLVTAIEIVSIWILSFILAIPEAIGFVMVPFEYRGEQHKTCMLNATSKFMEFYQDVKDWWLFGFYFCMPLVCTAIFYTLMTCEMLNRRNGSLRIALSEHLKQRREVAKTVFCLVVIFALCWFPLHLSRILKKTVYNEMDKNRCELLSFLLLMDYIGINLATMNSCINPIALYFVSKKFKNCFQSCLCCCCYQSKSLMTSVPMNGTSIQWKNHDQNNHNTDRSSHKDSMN
The experiment in a line: Binding affinity against human cloned endothelin A receptor expressed in LTK-cells. It is filed as cell-based. In a few lines: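 Radioligand binding to cloned human ETA (Ltk⁻ cells) and ETB (CHO-K1 cells) receptors. Selectivity expressed as ETB IC50/ETA IC50.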

In test [1] the target is T2, Endothelin receptor type B (Homo sapiens, UniProt P24530).
T2 sequence (P24530 whole entry): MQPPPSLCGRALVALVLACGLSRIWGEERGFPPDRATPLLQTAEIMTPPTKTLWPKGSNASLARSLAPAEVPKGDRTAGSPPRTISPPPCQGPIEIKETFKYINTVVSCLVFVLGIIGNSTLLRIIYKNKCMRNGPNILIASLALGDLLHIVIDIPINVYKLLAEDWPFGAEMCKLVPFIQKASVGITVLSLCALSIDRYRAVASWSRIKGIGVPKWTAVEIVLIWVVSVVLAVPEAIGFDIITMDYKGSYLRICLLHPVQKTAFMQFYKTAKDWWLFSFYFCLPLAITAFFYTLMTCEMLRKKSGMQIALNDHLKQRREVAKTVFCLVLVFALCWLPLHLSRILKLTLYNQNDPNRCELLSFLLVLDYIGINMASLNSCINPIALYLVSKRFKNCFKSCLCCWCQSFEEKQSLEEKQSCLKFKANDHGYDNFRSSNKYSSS
The experiment in a line: Binding affinity against human cloned Endothelin B receptor expressed in CHO-K1 cells. The format is cell-based. In a few lines:
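Radioligand binding to cloned human ETA (Ltk⁻ cells) and ETB (CHO-K1 cells) receptors. […] Selectivity expressed as ETB IC50/ETA IC50.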

Each structure is given as a SMILES string.

As usually defined, the IC50 is the point on the concentration scale where inhibition reaches its midpoint. A low value points to higher potency. The molecule `COc1ccc(C2(O)OC(=O)C(c3ccc4c(c3)OCO4)=C2Cc2ccc(NC(C)=O)cc2)cc1` (configuration not stated) returned an IC50 on Endothelin-1 receptor of 1.2 nM. This counts as single-digit nanomolar.
On the same count and under the same terms, next, `COc1ccc(C2(O)OC(=O)C(c3ccc4c(c3)OCO4)=C2Cc2cc(OC)ccc2OC)cc1` (configuration not stated): 2.1 nM.
As for `COc1ccc(C2(O)OC(=O)C(c3ccc4c(c3)OCO4)=C2Cc2ccc(O)cc2)cc1` (configuration not stated), the IC50 on Endothelin-1 receptor was 8 nM; in test [1], greater than 250 nM.
In the same order, the values of `COc1ccc(C2(O)OC(=O)C(c3cc(OC)cc(OC)c3)=C2Cc2ccccc2)cc1` (configuration not stated) are 46 nM and 5200 nM.
`COc1ccc(C2(O)OC(=O)C(c3ccc4c(c3)OCO4)=C2Cc2ccc3c(c2)OCO3)cc1` (configuration not stated) came in with an IC50 at Endothelin-1 receptor of 16 nM.
For the molecule `COc1ccc(C2(O)OC(=O)C(c3cc(OC)c4c(c3)OCO4)=C2Cc2ccccc2)cc1C` (configuration not stated), the figures for the IC50 (at Endothelin-1 receptor; in test [1]) were 8.2 nM and 1410 nM, respectively.
As to `COc1ccc(C2(O)OC(=O)C(c3ccc4c(c3)OCO4)=C2Cc2ccc(SC)cc2)cc1` (configuration not stated), the IC50 at Endothelin-1 receptor was 3.9 nM; in test [1] it was greater than 2500 nM.
In the same order, the values of `COc1ccc(C2(O)OC(=O)C(c3ccc4c(c3)OCO4)=C2Cc2cccc(C(=O)O)c2)cc1` (configuration not stated) are 50 nM and greater than 2500 nM.
Take `CC(C)Oc1ccc(C2(O)OC(=O)C(c3ccc4c(c3)OCO4)=C2Cc2ccccc2)cc1` (configuration not stated): the IC50 at Endothelin-1 receptor amounted to 1150 nM; in test [1], 11000 nM.
On the same counts, the results for `COc1ccc(C2(O)OC(=O)C(c3cc(OC)ccc3OC)=C2Cc2ccccc2)cc1` (configuration not stated) are 240 nM and greater than 2500 nM.
Molecule `COc1ccc(C2(O)OC(=O)C(c3ccc4c(c3)OCO4)=C2Cc2ccc(C)cc2)cc1` (configuration not stated) registered an IC50 in test [1] greater than 2500 nM.
For the molecule `COc1ccc(C2(O)OC(=O)C(c3ccc4c(c3)OCO4)=C2Cc2ccc(-c3ccccc3)cc2)cc1` (configuration not stated), the IC50 at Endothelin-1 receptor came out at 200 nM. That is a sub-micromolar value.
On Endothelin-1 receptor, `COc1ccc(C2(O)OC(=O)C(c3ccc4c(c3)OCO4)=C2Cc2cccc(OC)c2OC)cc1` (configuration not stated) came in with an IC50 of 11 nM.
As to `COC(=O)c1cccc(CC2=C(c3ccc4c(c3)OCO4)C(=O)OC2(O)c2ccc(OC)cc2)c1` (configuration not stated), the IC50 at Endothelin-1 receptor was 8.5 nM.
The same measure, in the same setting: next, `COc1ccc(C2(O)OC(=O)C(c3ccc4c(c3)OCO4)=C2CC2CCCCCC2)cc1` (configuration not stated): 35 nM; `COC(=O)c1ccc(CC2=C(c3ccc4c(c3)OCO4)C(=O)OC2(O)c2ccc(OC)cc2)cc1` (configuration not stated): 11 nM.
Turning to `O=C1OC(O)(c2ccc3c(c2)OCO3)C(Cc2ccccc2)=C1c1ccc2c(c1)OCO2` (configuration not stated), the IC50 at Endothelin-1 receptor was 19 nM.
As to `COc1ccc(C2(O)OC(=O)C(c3ccc4c(c3)OCO4)=C2Cc2cc(OC)cc(OC)c2)cc1` (configuration not stated), the IC50 on Endothelin-1 receptor came to 1.7 nM. This IC50 is about 11-fold lower than that of the molecule before.
The same measure, in the same setting: the result for `COc1ccc(C2(O)OC(=O)C(c3ccc(OC)cc3OC)=C2Cc2ccccc2)cc1` (configuration not stated) reads 300 nM.
With `COc1ccc(C2(O)OC(=O)C(c3ccc4c(c3)OCO4)=C2Cc2ccc(OC)c(OC)c2)cc1` (configuration not stated), the IC50 on Endothelin-1 receptor was 1.4 nM.
Consider `O=C1OC(O)(c2ccc(OCc3ccccc3)cc2)C(Cc2ccccc2)=C1c1ccc2c(c1)OCO2` (configuration not stated), for which, at Endothelin-1 receptor, the IC50 turned out to be 950 nM. Against the preceding molecule, the IC50 is about 680-fold higher.
Still for that read-out and setting: next, `CCC1=C(c2ccc3c(c2)OCO3)C(=O)OC1(O)c1ccc(OC)cc1` (configuration not stated): 320 nM.
In turn, `COc1ccc(CC2=C(c3ccc(C)cc3)C(=O)OC2(O)c2ccc(OC)cc2)cc1` (configuration not stated) displayed an IC50 in test [1] greater than 2500 nM.
In turn, `COc1ccc(CC2=C(c3ccc(OC)cc3)C(=O)OC2(O)c2ccc(OC)cc2)cc1` (configuration not stated) came in with an IC50 in test [1] of 9000 nM.
Consider `COc1ccc(C2(O)OC(=O)C(c3ccc4c(c3)OCO4)=C2Cc2ccccc2)cc1C` (configuration not stated), for which, on Endothelin-1 receptor, the IC50 was 12 nM.
Molecule `COc1ccc(C2OC(=O)C(c3ccc4c(c3)OCO4)=C2Cc2cc(OC)c(OC)c(OC)c2)cc1` (configuration not stated) had an IC50 in test [1] greater than 25000 nM.
As to `COc1ccc(C2(O)OC(=O)C(c3ccc4c(c3)OCO4)=C2Cc2ccc(OC)c(C)c2)cc1` (configuration not stated), in test [1], the IC50 came out at 1140 nM.
`COc1ccc(C2(O)OC(=O)C(c3ccc(OC)c(OC)c3)=C2Cc2ccccc2)cc1` (configuration not stated): the IC50 on Endothelin-1 receptor is 70 nM.
In the case of `COc1ccc(C2(O)OC(=O)C(c3cc(OC)c4c(c3)OCO4)=C2Cc2cc(OC)c(OC)c(OC)c2)cc1C` (configuration not stated), the IC50 in test [1] came to 180 nM. This counts as sub-micromolar.
Turning to `COc1ccc(C2(O)OC(=O)C(c3ccc4c(c3)OCO4)=C2Cc2cc(OC)c(OC)cc2OC)cc1` (configuration not stated), the IC50 on Endothelin-1 receptor was found to be 1.8 nM. That is a single-digit nanomolar value.

The record behind these values is ChEMBL document CHEMBL1129982, “Structure-activity relationships in a series of orally active gamma-hydroxy butenolide endothelin antagonists” (J Med Chem, 1997).
